Assay outcomes: PubChem, The Scripps Research Institute Molecular Screening Center
S1P4 antag: antagonists of human S1P4 receptor. O95977. S1P4-expressing cells, antagonist mode, reporter read-out. inhibition, % at 4.98 µM. 220,000 compounds, 0.26% hits. AID 1510; in the data active means inhibition above about 29%;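 further: 0% = wells stimulated with agonist and 100% = vehicle wells without agonist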
NPY1 pot ag: human NPY-Y1 potentiation or agonism, primary screen. 220,000 compounds, 0.37% hits. AID 1304. activation, % at 3.6 µM. P25929. NPY-Y1 expressing cells, potentiator/agonist activation; in the data active means activation above about 33%, passing the limit was not always enough;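 further: cells stimulated with NPY at EC10 then isoproterenol at EC100; 0% = low agonist plus stimulus and 100% = saturating agonist plus stimulus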
Target sequence (P25929 whole entry, looked up): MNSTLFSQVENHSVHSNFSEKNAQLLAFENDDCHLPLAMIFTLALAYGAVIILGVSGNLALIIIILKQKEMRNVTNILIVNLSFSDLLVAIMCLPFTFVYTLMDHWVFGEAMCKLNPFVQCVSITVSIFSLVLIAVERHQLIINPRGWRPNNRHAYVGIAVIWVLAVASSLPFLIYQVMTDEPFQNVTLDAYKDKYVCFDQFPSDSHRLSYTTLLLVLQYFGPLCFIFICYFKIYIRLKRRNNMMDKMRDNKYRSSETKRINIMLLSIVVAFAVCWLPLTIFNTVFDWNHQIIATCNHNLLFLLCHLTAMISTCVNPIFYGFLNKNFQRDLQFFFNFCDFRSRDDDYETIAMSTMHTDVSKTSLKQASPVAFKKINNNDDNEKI
NPY-Y2 PAM-ag: human NPY-Y2 potentiation or agonism, primary screen; P49146; cells expressing NPY-Y2, potentiator/agonist read-out; activation, % at 3.6 µM; 220,000 compounds, 0.45% hits; in the data active means activation above about 27%;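 further: cells stimulated with NPY near EC25 plus isoproterenol at EC100; 0% = vehicle plus submaximal agonist and 100% = vehicle plus saturating agonist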
NPY Y2 blocker: blocks the human neuropeptide Y Y2 receptor; P49146; NPY-Y2 expressing cells, antagonist mode; inhibition, % at 2.7 µM; 140,000 compounds, 0.99% hits; in the data active means inhibition above about 17%;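 further: 0% = vehicle with agonist challenge and 100% = reference antagonist with challenge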
S1P4 ag: human S1P4 receptor agonism; AID 1509; S1P4-expressing cell line, agonist reporter assay; 220,000 compounds, 0.35% hits; activation, % at 4.98 µM; in the data active means activation above about 11%;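 further: 0% = DMSO vehicle and 100% = reference agonist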
NPY Y1 blocker: antagonists of human neuropeptide Y receptor Y1 | P25929 | HEK293-CNG Y1 cells, membrane potential fluorescence; NPY at EC95, then isoproterenol | inhibition, % at 3.6 µM | 200,000 compounds, 1% hits;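 active means inhibition above the campaign mean inhibition of all tested compounds plus 3 SD, cut at about 20% in these data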;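 further: 0% = DMSO wells given NPY plus isoproterenol and 100% = isoproterenol alone without NPY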
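Test system – HEK293 Y1/CNG channel cell line · Also added – NPY agonist 25 nM, then isoproterenol 1 µM plus Ro 20-1724 25 µM · Compound dosing – one concentration, 3.6 µM, in 0.4% DMSO · Schedule – compound incubation 1 h at room temperature, readout 45 min post-stimulation · Technique – fluorescence, membrane potential probe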
NPY1 antag ctr: antagonizes human NPY-Y1, counter-screen to NPY-Y2 antagonists; shares compounds with NPY Y2 blocker; cell-based NPY-Y1 antagonism counterscreen; inhibition, % at 3.6 µM; 710 compounds, 19% hits; AID 1256; in the data active means inhibition above about 20%;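 further: cells challenged with NPY then isoproterenol with cAMP sensed through a CNG channel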
NPY2 antag conf: confirmation of human neuropeptide Y receptor Y2 antagonists. shares compounds with NPY Y2 blocker. HEK293 NPY-Y2 CNG channel, membrane potential fluorescence. inhibition, % at 2.8 µM. 710 compounds, 32% hits;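 active means mean inhibition of triplicate wells above the hit cutoff set in the primary screen, cut at about 17% in these data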;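 further: 0% = DMSO with NPY challenge and 100% = BIIE0246 high control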
Active calls of the source: *; x = no result shown. A selection: hits, their analogues and other compounds. The true share with any hit is near 2.4%.

SMILES	S1P4 antag	NPY1 pot ag	NPY-Y2 PAM-ag	NPY Y2 blocker	S1P4 ag	NPY Y1 blocker	NPY1 antag ctr	NPY2 antag conf
CCn1c(SCC(=O)NCc2ccco2)nnc1C(C)C	5	16	9	23*	0	-5	0	1
Cc1ccccc1NC(=O)Cn1nnc2c(cnn2-c2ccc(F)cc2)c1=O	-4	-23	-7	24*	-1	1	10	8
COc1cccc(CNc2nc3ccccc3n2CCN2CCCCC2)c1	-1	-27	-16	19*	-2	14	13	16
Cc1ccc(C(C(=O)NC2CCCCC2)N(Cc2ccco2)C(=O)Cc2c[nH]c3ccccc23)o1 (centres undefined)	13	-5	-5	19*	0	14	13	11
Cc1ccc(-n2nc(C(=O)c3ccccc3)n3c(=O)c(Cc4ccccc4)nnc23)cc1	-16	-41	-21	18*	-3	17	73*	99*
CCOc1ccc(-n2c(SCc3nc(-c4cccs4)no3)nnc2-c2ccncc2)cc1	-5	-52	-2	18*	1	18	17	14
COC(=O)c1ccc(OC)c(CSc2nnc(COc3ccc(Cl)cc3)o2)c1	-21	-31	-4	27*	1	9	25*	19*
CC(C)(C)OC(=O)C(Cc1ccc(OC(C)(C)C)cc1)NC(=O)CNC(=O)OCc1ccccc1 (centres undefined)	-13	-6	-5	0	2	1	x	x
O=C(NCc1cccs1)C1CC(c2ccc(F)cc2)=NO1 (centres undefined)	7	1	3	x	1	2	x	x
COC(=O)c1ccc(OC)c(CSc2nnc(COc3ccccc3)o2)c1	7	-34	-4	18*	0	13	7	11
CC(=O)NC1(c2ccccc2)CCN(c2nc(C)cc(C)n2)CC1	-46	-20	-10	49*	0	15	35*	35*
CCCCn1c(=N)n(CC(O)c2ccccc2)c2ccccc21 (centres undefined)	10	7	-35	x	0	x	x	x
Cc1oc(-c2ccc(Cl)cc2)nc1CN1CCC(C(=O)N2CCc3ccccc3C2)CC1	2	-30	-19	14	-1	10	x	x
CC(C)CCNC(=O)c1cc(-c2ccco2)nc2ccccc12	-7	-149	-112	33*	0	19	40*	40*
Cc1ccc(C2CC(c3ccccc3C)n3nc(N)nc3N2)cc1 (centres undefined)	-15	-8	-1	2	0	13	x	x
Clc1ccc(-c2nc3ccccc3[nH]2)cn1	14	-5	-19	x	-1	x	x	x
COc1cccc(C2C(C(N)=O)=C(C)Nc3nc(-c4ccccc4Cl)nn32)c1 (centres undefined)	-4	6	11	20*	0	-3	-2	1
OC1(c2ccc3c(c2)OCO3)CCN(Cc2ccc(F)cc2)CC1	-7	16	5	x	-1	x	x	x
C/C(=C\c1ccccc1)C(=O)N1CCN(c2cccc(C(F)(F)F)c2)CC1	-10	-5	-22	12	1	15	x	x
CCCCOc1ccc(C2=NNC(=O)CC2)cc1	-12	-40	-10	22*	2	9	19	39*
O=C(NCc1cccs1)C1CCCN1C(=O)Nc1ccccc1 (centres undefined)	8	111*	102*	0	-1	-16	x	x
O=C(COC(=O)c1c2c(nc3ccccc13)CCCC2)Nc1ccc2c(c1)OCO2	-4	-2	-8	17*	0	20*	x	x
CCN(CC)S(=O)(=O)c1ccc(NC(=O)Cc2cccs2)cc1	-8	6	0	x	-1	-1	x	x
O=C(CSc1ccc2nnc(-c3ccncc3)n2n1)Nc1nccs1	2	-10	-9	x	0	0	x	x
CC1(NC(=O)C2CCCCC2)CCS(=O)(=O)C1 (centres undefined)	-2	-6	-2	x	-1	1	x	x
CC(C)C(OC(=O)CN1C(=O)COc2ccccc21)C(=O)NC1CCCC1 (centres undefined)	-12	-5	-1	18*	1	17	10	7
